Sampled rows, rich in hits. Any-hit rate of the full collection: about 2.3%.
pPAFAH FP inh – pPAFAH enzyme inhibitors, primary screen, biochemical, fluorescence polarization, human. Platelet-activating factor acetylhydrolase (Homo sapiens), Q13093. recombinant pPAFAH, FP-rhodamine probe fluorescence polarization. inhibition, % at 3.39 µM. hit rate 1.5% among 330,000. AID 463082, 2010;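 active = inhibition above the mean inhibition across the screen plus 3 SD, cut at about 25% in these data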;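 also: inhibitors block binding of the rhodamine activity-based probe so polarization drops; 0% = enzyme with DMSO and 100% = wells lacking pPAFAH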
Target sequence (Q13093 whole entry, looked up): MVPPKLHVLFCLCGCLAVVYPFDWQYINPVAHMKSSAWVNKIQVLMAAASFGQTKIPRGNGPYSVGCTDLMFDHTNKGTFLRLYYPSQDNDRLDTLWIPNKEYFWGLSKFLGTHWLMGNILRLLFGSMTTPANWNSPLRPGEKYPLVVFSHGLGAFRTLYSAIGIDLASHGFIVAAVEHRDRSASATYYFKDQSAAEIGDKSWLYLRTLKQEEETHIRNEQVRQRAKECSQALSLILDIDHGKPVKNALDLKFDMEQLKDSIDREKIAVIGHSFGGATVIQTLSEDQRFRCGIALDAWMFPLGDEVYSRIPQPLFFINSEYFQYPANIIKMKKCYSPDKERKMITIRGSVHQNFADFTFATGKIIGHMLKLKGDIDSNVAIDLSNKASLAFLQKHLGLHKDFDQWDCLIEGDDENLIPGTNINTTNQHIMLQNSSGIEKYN
HTRA1 inh – HTRA1 serine protease inhibitors, primary screen, biochemical, fluorescence polarization, HTS. Q92743. recombinant HTRA1, FP-rhodamine activity-based probe. inhibition, % at 5.96 µM. hit rate 0.5% among 340,000. AID 504803, 2011; in the data active = inhibition above about 36%;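 also: 0% = enzyme with DMSO and 100% = wells lacking enzyme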
mABHD4 FP – ABHD4 inhibitors, primary screen, biochemical, fluorescence polarization, mouse; purified mABHD4, FP-Rh probe fluorescence polarization; hit rate 0.54% among 370,000; AID 720543, 2013; inhibition, % at 8.92 µM; (Lyso)-N-acylphosphatidylethanolamine lipase (Mus musculus), Q8VD66;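 active = inhibition exceeding the mean over every tested compound plus 3 SD, cut at about 30% in these data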;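 also: 0% = plate median of compound wells and 100% = S159A mutant with DMSO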
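Material: mouse ABHD4 enzyme, wild type; Benchmarks: S159A mutant high control, sample median low control; Buffer or medium: HEPES pH 7.0, NaCl, Pluronic buffer; Signal: fluorescence polarization; Read-out: percent inhibition of probe binding, normalized to plate controls; Timing: pre-incubation 45 min, probe exposure 60 min, at 25 °C; Dosing: 8.92 µM, single dose.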
TCR CD3 inh – inhibitors of human TCR-CD3 interaction, primary screen, biochemical, fluorescence, TAMRA-labeled TCR probe | hit rate 0.37% among 360,000 | T-cell receptor (TCR) | inhibition, % at 9.4 µM; in the data active = inhibition above about 19%;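 also: recombinant mutant TCR 2C K166C tagged with TAMRA read by polarization; 0% = receptor in buffer alone and 100% = receptor with positive control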
SIAE primary – human SIAE inhibitors, primary screen, biochemical, fluorescence polarization, FP-Rh probe, 1536-well HTS; Sialate O-acetylesterase (Homo sapiens), Q9HAT2; SIAE FP-Rh probe binding; inhibition, % at 9.66 µM; hit rate 0.69% among 370,000; AID 1053197, 2014;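 active = inhibition above a cutoff: mean of compounds within the control limits plus 3 SD of those, cut at about 17% in these data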;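 also: 0% = plate median of compound wells and 100% = probe without SIAE protein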
An asterisk follows results filed as active; nt = no result given.

SMILES | pPAFAH FP inh | HTRA1 inh | mABHD4 FP | TCR CD3 inh | SIAE primary
COc1ccc(/C=N\NC(=S)SCN2C(=O)C3CCC(C)(C2=O)C3(C)C)cc1 (stereo not drawn) | 7 | -1 | 1 | 4 | -3
Cc1ccc(C(=O)/C=C/c2ccc(-c3ccc(C)cc3)o2)cc1 | 26* | -11 | 2 | 2 | -2
COc1cccc(C(=O)/C(C#N)=N/Nc2cccc(-c3ccnc(C)n3)c2)c1 | 32* | 3 | -1 | -4 | -5
CCC[C@H]1[C@@H](NC(=O)c2cccc(C)c2)CC[C@@]23CCCN2C(=O)CCC[C@@H]13 | nt | nt | -6 | nt | -2
O=C(CSc1ccc(Cl)cc1)c1ccco1 | 29* | 26 | nt | nt | nt
CC(C)c1cc(Nc2cccc(O)c2)cc(C(C)C)c1O | 26* | nt | nt | nt | nt
CC(C)NC(=O)NC(=O)COC(=O)c1ccc(S(=O)(=O)Nc2ccccc2)cc1 | 25* | 2 | -14 | 8 | -6
COc1ccc(C(=O)CSc2nnc(-c3ccc(C(C)(C)C)cc3)n2C)cc1 | nt | nt | 4 | nt | 2
O=C(COC(=O)c1cc(Br)ccc1O)Nc1ccc2c(c1)OCCO2 | 3 | -1 | 0 | -8 | -1
c1csc(CNc2ncnc3ccc(-c4ccc5c(c4)OCO5)cc23)n1 | nt | nt | 8 | nt | -10
Nc1ccc(Oc2ccc(N)c([N+](=O)[O-])c2)cc1[N+](=O)[O-] | nt | 5 | 3 | -2 | 3
Cc1nc2ccccc2n1CCOc1ccc([N+](=O)[O-])cc1 | 30* | -2 | 0 | 0 | 2
CCOC(=O)c1c(NC(=O)/C=C/C(=O)O)sc(C)c1-c1ccc(C(C)(C)C)cc1 | 33* | -71 | -5 | 4 | 0
COc1cccc(N=Nc2c(N)[nH]n3c(=O)c4c(nc23)CCCC4)c1 | 30* | nt | 9 | 2 | 8
O=C(Nc1ccc(S(=O)(=O)Nc2nccs2)cc1)c1cc(-c2ccccc2Cl)nc2ccccc12 | 25* | -59 | -56 | -1 | -17
COCCNC(=O)C1(C)CCCN(C(=O)c2ccc3snnc3c2)C1 (stereo not drawn) | nt | nt | 5 | -3 | 7
C=CCNC(=S)NNC(=O)c1ccc(Br)cc1 | 0 | 4 | 6 | -9 | 0
O=Nc1ccc(O)c2ncccc12 | 6 | 9 | 0 | 3 | -31
Cc1ccc(S(=O)(=O)N2CCC(=O)N(CCOCc3ccc(C(F)(F)F)cc3)CC2)cc1 | 30* | -10 | -8 | 2 | 10
CC(=O)c1nn(-c2cccc(Br)c2)cc1C(=O)c1ccccc1 | 7 | -2 | 2 | 1 | -7
COC(=O)[C@H]1C[C@@]2(C3C=CC=C3)c3ccccc3N[C@H]2N1 | nt | nt | 3 | nt | -3
C=CCn1c(SCc2nc3sc(C(=O)O)c(C)c3c(=O)[nH]2)nnc1-c1ccc(C(C)(C)C)cc1 | 26* | -2 | -2 | 6 | -35
O=C(NN1C(=O)c2cc(Br)ccc2NC1c1cc(Br)cc(Br)c1O)c1ccncc1 (stereo not drawn) | 30* | 6 | 7 | 5 | 11
CCOC(=O)C1CCCN(CC(=O)Nc2nccs2)C1 (stereo not drawn) | 28* | -6 | 7 | 3 | 1
COc1ccc(S(=O)(=O)Nc2ccccc2C)cc1C(=O)N1CCOCC1 | 26* | -7 | -2 | -2 | 4
SMILES | pPAFAH FP inh | HTRA1 inh | mABHD4 FP | TCR CD3 inh | SIAE primary
CCn1c(SCC(=O)c2ccc(O)c(O)c2)nnc1-c1ccccc1 | 11 | 28 | 18 | 16 | 7
CCOC(=O)[C@]12CCCC=C1N(CCc1ccc(OC)c(OC)c1)C(=O)[C@H](CC(=O)NCCc1ccccc1OC)C2 | nt | nt | -8 | 6 | -3
Nn1c(SCc2cccc3ccccc23)nnc1-c1cc(-c2ccc(Cl)cc2)n[nH]1 | nt | nt | 0 | nt | -3
CCN(C(=O)COC(=O)CCC(=O)c1ccccc1)c1c(N)n(Cc2ccccc2)c(=O)[nH]c1=O | -3 | 2 | -5 | 1 | 26*
COC(=O)[C@@]12C[C@@H](CC(=O)NCC3CCCCC3)C(=O)N(Cc3ccc4c(c3)OCO4)C1=CCC(C)(C)C2 | nt | nt | -1 | 6 | -2
CCCC[C@@H]1C(=O)N2N=Cc3cc(C)c(C)cc3[C@H]2N2N=Cc3cc(C)c(C)cc3[C@@H]12 | nt | nt | -12 | nt | -11
Cc1ccc(CS/C(Nc2ccccc2C)=C(\C#N)C(=O)NCc2ccco2)c(C)c1 | 28* | -43 | -13 | -9 | -2
